The record followed here is ChEMBL document CHEMBL3525986, “Nicotinamide N-oxidation by CYP2E1 in human liver microsomes” (Drug Metab Dispos, 2013).

Substrate in this data set: NC(=O)c1cccnc1
In words: Drug metabolism in human liver microsomes assessed as CYP2E1-mediated nicotinamide N-oxide formation after 30 mins by HPLC analysis. It is filed as ADME. Summed up:
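Pooled human liver microsomes at 1 mg/ml in 0.1 M NaH2PO4, pH 7.4, with 1mM NADPH were preincubated 2 min at 37°C. NAM was added at varied concentrations and run 30 min, then stopped with ice-cold methanol. N-oxide was measured by HILIC HPLC with UV at 254 nm against a standard curve. Km and Vmax came from a Michaelis-Menten nonlinear fit. Triplicates.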
(In general: Microsomes from liver hold many membrane-bound enzymes, among them those of drug oxidation.)

The Km is the concentration of substrate that gives half-maximal velocity. The Vmax is the top rate of the reaction or transport when substrate is in excess.

B1: Cytochrome P450 2E1 (Homo sapiens) (protein)
chain: MSALGVTVALLVWAAFLLLVSMWRQVHSSWNLPPGPFPLPIIGNLFQLELKNIPKSFTRLAQRFGPVFTLYVGSQRMVVMHGYKAVKEALLDYKDEFSGRGDLPAFHAHRDRGIIFNNGPTWKDIRRFSLTTLRNYGMGKQGNESRIQREAHFLLEALRKTQGQPFDPTFLIGCAPCNVIADILFRKHFDYNDEKFLRLMYLFNENFHLLSTPWLQLYNNFPSFLHYLPGSHRKVIKNVAEVKEYVSERVKEHHQSLDPNCPRDLTDCLLVEMEKEKHSAERLYTMDGITVTVADLFFAGTETTSTTLRYGLLILMKYPEIEEKLHEEIDRVIGPSRIPAIKDRQEMPYMDAVVHEIQRFITLVPSNLPHEATRDTIFRGYLIPKGTVVVPTLDSVLYDNQEFPDPEKFKPEHFLNENGKFKYSDYFKPFSTGKRVCAGEGLARMELFLLLCAILQHFNLKPLVDPKDIDLSPIHIGFGCIPPRYKLCVIPRS
Turning to B1, the Michaelis constant (Km) was found to be 2980 µM and the maximal velocity (Vmax) is 6.01e-05 µmol/min/mg.
